Most compounds without a hit are left out; they make up all but 4.6% or so of the library.
CHO parental Ca – counter-screen: ATP calcium response change in parental CHO cells; 330,000 tested, 0.63% active; inhibition, % at 5.6 µM; parental CHO-K1, ATP-induced calcium, Fluo-8 fluorescence; AID 463079;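 active = inhibition above that plate's mean sample inhibition plus 3 SD, cut at about 26% in these data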;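 also: 0% = ATP-challenged DMSO wells and 100% = DMSO wells without ATP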
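Material – parental CHO cells · Reagent – ATP stimulus · Compound – single nominal dose of 5.6 µM per compound · Detection – Fluo-8 fluorescence · Read-out basis – percent inhibition of calcium signal · Controls – ATP-challenged DMSO wells low, unchallenged DMSO wells high · Repeats – no replicates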
TAAR1 ag – agonists of human TAAR1. Q96RJ0. CHO RD-HGA16 TAAR1, Fluo-8 calcium fluorescence; vehicle wells 0%, saturating PEA agonist 100%. activation, % at 3 µM. 360,000 tested, 0.99% active. AID 624467;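 active = activation above the mean activation of all test compounds in the run plus 3 SD, cut at about 38% in these data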
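Assay system: CHO-derived RD-HGA16 cells with stable Gα16 and human TAAR1; timing: 17-24 h seeding, 75 min 37 °C dye, 30 min RT; read-out: % activation from peak over basal fluorescence ratio, DMSO-to-PEA scaled; measured by: kinetic Fluo-8 calcium fluorescence; benchmarks: low control DMSO, high control PEA (EC100); doses: 3 µM single concentration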
OX1R antag-1 – antagonists of human orexin 1 receptor; O43613; 330,000 tested, 0.43% active; AID 434989; inhibition, % at 5 µM; CHO/OX1R cells, Fluo-8 calcium fluorescence, orexin A;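 active = inhibition above its plate's threshold, mean inhibition of all tested compounds on the plate plus 3 SD, cut at about 37% in these data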;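 also: 0% = orexin A challenge wells and 100% = SB-334867-A antagonist wells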
Target sequence (O43613 whole entry, looked up): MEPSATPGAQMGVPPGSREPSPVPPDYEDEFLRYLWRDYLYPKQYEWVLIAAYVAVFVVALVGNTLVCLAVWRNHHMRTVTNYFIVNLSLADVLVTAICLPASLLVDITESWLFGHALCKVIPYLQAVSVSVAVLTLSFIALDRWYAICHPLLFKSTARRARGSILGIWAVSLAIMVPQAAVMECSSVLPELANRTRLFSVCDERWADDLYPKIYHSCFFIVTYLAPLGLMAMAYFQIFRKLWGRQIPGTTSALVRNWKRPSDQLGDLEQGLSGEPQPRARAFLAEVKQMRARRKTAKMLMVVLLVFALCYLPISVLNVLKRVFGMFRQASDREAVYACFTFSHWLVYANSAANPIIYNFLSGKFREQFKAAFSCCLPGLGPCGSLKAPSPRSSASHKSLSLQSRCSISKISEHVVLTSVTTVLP
GPR7 antagonist – antagonists of human GPR7 (neuropeptides B/W receptor 1); P48145; GPR7-expressing cells, fluorescence antagonist assay; inhibition, % at 4.4 µM; 290,000 tested, 1.1% active; AID 1861; in the data active = inhibition above about 16%, passing the limit was not always enough;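 also: cells stimulated with the agonist NPW; 0% = agonist with vehicle and 100% = vehicle without agonist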
TAAR1 antag – antagonists of human TAAR1. Q96RJ0. CHO RD-HGA16 TAAR1, Fluo-8 calcium fluorescence, antagonist. inhibition, % at 3 µM. 360,000 tested, 1.5% active;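 active = inhibition above a per-plate cutoff, the mean inhibition of test compounds on that plate plus 3 SD, cut at about 49% in these data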;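 also: 0% = DMSO plus EC80 beta-PEA response and 100% = DMSO alone without agonist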
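Test system: RD-HGA16 CHO cells with stable hTAAR1 and Gα16 / Probe or stimulus: EC80 β-phenethylamine stimulus / Times: seeding 17-24 h prior, 75-min 37 °C, 30-min RT dye loading / Detection: Fluo-8 calcium-sensitive fluorescence / Read-out basis: % inhibition scaled between DMSO and EC80 PEA controls / Repeats: singlicate, one well per test compound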
OX1R antag-2 – blocks the human orexin 1 receptor | O43613 | OX1R-expressing cells, FRET antagonist read-out | inhibition, % at 6.6 µM | 330,000 tested, 1.8% active; in the data active = inhibition mostly above about 38%, no sharp cut-off; inactive = mostly below about 40%;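 also: 0% = agonist challenge alone and 100% = reference antagonist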
* marks the source's active call; other numbers are inactive results; x = no result shown.

SMILES	CHO parental Ca	TAAR1 ag	OX1R antag-1	GPR7 antagonist	TAAR1 antag	OX1R antag-2
CCn1c(SCC(=O)OC2CCCCC2)nnc1-c1ccncc1	-0.4	4.3	-29.0	0.2	-2.0	19.6
c1ccc(CNc2ncnc3scc(-c4cccs4)c23)nc1	43.7*	4.7	14.4	-4.4	27.1	27.7
NC(=O)N=Nc1c2[nH]c3ccccc3nc-2c2ccccc12	-11.0	23.4	-4.2	-19.4	43.8	70.8*
O=C(Nc1ccc(Cl)c(Cl)c1)OCCNC(=O)c1cccc(Cl)c1	40.0*	7.0	28.2	4.7	24.8	66.5
CCS(=O)(=O)Nc1cccc(-c2ccc3nnc(-c4cccnc4)n3n2)c1	-11.6	4.5	-10.4	-4.7	-17.5	35.1*
C/C(=N\NC1=NCCN1)c1ccc(N)c([N+](=O)[O-])c1	-2.8	5.4	-7.9	1.8	-4.4	32.7
CCOC(=O)CSc1nc2c(sc3ccccc32)c(=O)n1CCCN1CCOCC1	-24.1	4.3	-5.2	-8.8	18.6	65.8
COC(=O)C1CCN(C(=O)c2cc(-c3ccc(Cl)s3)nc3ccccc23)CC1	2.1	9.4	14.2	x	56.6*	0.9
COCCN1C(=O)/C(=C/c2ccc(N3CCCC3)cc2C)SC1=S	31.5*	33.7	32.5	13.8	50.8*	11.9
Cc1cc(C(=O)N/N=C\c2ccc(COc3ccc([N+](=O)[O-])cc3)o2)ccc1[N+](=O)[O-]	-0.5	13.6	4.0	-5.4	54.5*	23.5
O=C(Nc1nccs1)c1ccc(-c2ccccc2Cl)o1	-36.0	-2.7	8.3	-15.4	-11.8	59.1*
Cc1ccc(-c2ccc(CN3C(CC(C)C)C(=O)N(Cc4cn(CCC5OCCCO5)nn4)CCS3(=O)=O)cc2)cc1 (configuration not stated)	x	10.0	x	x	58.2*	x
C/C(=N\NC(=O)C1CC1)c1ccc(OC(F)F)cc1OC(F)F	-9.9	0.7	-24.4	-8.6	-6.9	13.8
CCc1nnc(NC(=O)c2ccc(Cl)c(S(=O)(=O)N3CCc4ccccc43)c2)s1	12.9	13.0	-1.1	10.2	19.7	60.5
CCc1cc2cccc(C)c2nc1SCC(=O)c1ccc(NC(C)=O)cc1	-13.6	11.3	33.6	3.4	-11.8	52.6*
O=C(/C=C/c1c(Cl)nc2ccccn12)Nc1ccc(F)cc1	-16.5	5.8	-5.6	-1.7	-0.5	52.6*
CSc1nccn1CC(=O)Nc1ccc(F)cc1	40.8*	1.8	-11.8	3.6	8.3	6.7
CCN(CC)CC(O)COc1ccccc1C(=O)CCc1ccccc1 (configuration not stated)	-25.6	1.6	-21.5	2.6	-1.3	-2.1
N#C/C(=C\c1ccc(O)c([N+](=O)[O-])c1)c1nc2ccccc2s1	x	4.6	x	20.4*	28.8	x
COc1ccc2cc3cc(C(=O)N4CCN(Cc5ccc6c(c5)OCO6)CC4)oc3nc2c1	-12.8	9.0	-38.6	-2.2	23.8	43.2
O=C(CN1CCC(c2nc3ccccc3s2)CC1)N1CCCCC1	-20.0	-0.2	-24.4	-4.2	9.2	13.1
O/N=C1\CCCc2ccc(Cl)cc21	-2.9	5.6	-7.5	4.8	-14.5	1.2
O=C(Nc1cccnc1)c1cccc(S(=O)(=O)Nc2ccccc2F)c1	x	3.9	x	x	-23.2	x
O=C(C[C@H]1C/C=C\CC[C@H](Cc2ccc(F)cc2)C(=O)O[C@@H](c2ccccc2)CNC1=O)N[C@H](CO)Cc1ccccc1	-18.0	52.7*	-10.6	x	56.4*	-17.1
CC(=O)c1c2c3c(c(Br)ccc3n(C)c1=O)C(=O)c1ccccc1-2	-18.3	4.4	-4.0	8.2	-3.4	55.8*
CC(C)(C)c1cc(NC(=O)c2c(F)cccc2Cl)n(-c2ccccc2)n1	4.5	-1.5	-25.0	-8.0	0.6	19.8
C=C(C)C(=O)N1CC2(CC(c3cccc(NC(=O)CCCCC)c3)=NO2)C[C@H]1C(N)=O (some centres not stated)	-0.4	2.6	-9.9	x	-8.7	34.8

Bioassay records: PubChem BioAssay, The Scripps Research Institute Molecular Screening Center
